Here are results for 14 compounds from PubChem BioAssay.

Experiment [1] can be described thus: inhibitors of TNFa-induced NFkB p65 translocation, primary screen, imaging, HUVEC, MLSMR starter and 10KST1 sets (AID 438;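 active = inhibition above 20% together with a positive visual image hit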;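 note: compound added about 3h40 before a 20 min TNFalpha stimulation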;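 for inhibition: signal is the nuclear over cytoplasmic p65 intensity ratio per well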). The note with it: HUVEC TNFa-induced p65 nuclear translocation; cell count: measured here: nuclei count (cytotoxicity indicator), at 2.08 µM; inhibition: at 2 µM, stronger effect = higher value, 0% TNFa-plus-vehicle, 100% no-TNFa wells.
A short description of experiment [2]: reduction of polyQ htt aggregates in cells – imaging, exon1htt(103Q)mCFP cells, high-content imaging, primary screen (AID 483;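 active = visual image review flags a hit and inhibition of aggregation exceeds 20%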;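 note: compound exposure lasted 3 days before fixation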;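 for nuclei count: percent of the per-plate median nuclei count of sample wells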). The note with it: exon1htt(103Q)mCFP cell line, aggregate imaging, at 2 µM; inhibition of aggregation: stronger effect = higher value; nuclei count: measured here: cell count, toxicity.
The nature of experiment [3]: endothelial E-selectin expression blockers – imaging, HUVEC, immunofluorescence, MLSMR starter and 10KST1 sets, primary screen (AID 487;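 active = visually confirmed hit in the image check and inhibition above 20%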;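 for inhibition: signal is fraction of cell area covered by stained E-selectin grains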;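 for nuclei count: 100% = median nuclei count of all wells on the same plate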). The note with it: HUVEC TNFalpha-induced E-selectin immunofluorescence imaging, at 2 µM; inhibition: stronger effect = higher value; nuclei count: measured here: cell number, toxicity.
Experiment [4] concerns the target Voltage-gated potassium channel subunit beta-2 (Rattus norvegicus) (UniProt P62483). The experiment can be described thus: inhibitors of rat Kvbeta2 reductase activity – biochemical, NADPH fluorescence, primary screen (AID 622;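 active = fluorescence slope higher than the sample average by over 3 SD, cut at about -0.22 in these data, passing the limit was not always enough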;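 note: slope of raw intensity against log time taken from 70 to 1610 s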). The note with it: recombinant KvBeta, 4-cyanobenzaldehyde reduction, at 10 µM, stronger effect = higher value.
Experiment [5] has the same target. The experiment in a line: enhancers of rat Kvbeta2 NADPH turnover – biochemical, NADPH fluorescence, primary screen (AID 623;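 active = NADPH fluorescence slope more negative than the mean of all samples by about 3 SD, 99.7% confidence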;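 note: fluorescence intensity change per second fitted from 20 to 320 s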). The note with it: Recombinant KvBeta, NADPH fluorescence decrease slope, 10 min; at 10 µM; stronger effect = lower value.
The target of experiment [6] is Muscarinic acetylcholine receptor M4 (Homo sapiens) (UniProt P08173). The experiment can be described thus: M4-linked GIRK flux change, two-sided – cell-based, HEK293 M4/GIRK, thallium flux, BTC-AM, M4 allosteric agonist project, primary screen (AID 625;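 active = fluorescence slope after compound addition differing from the mean of all tested samples at 99.7% confidence, mostly higher but some lower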;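 note: thallium influx through GIRK channels coupled to M4 in HEK293 cells with BTC-AM dye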). Particulars: at 10 µM, actives lie on both sides. The gist of the method: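 System: HEK293 cells with M4 receptor and GIRK channels | Incubation: Cells overnight at 37 °C, BTC-AM loading 1 h, reads 2 min total | Technique: Kinetic BTC-AM fluorescence sampled at 1 Hz, 10 s pre-addition baseline | Measure: Post-addition slope, 15–24 s, of baseline-normalized fluorescence | Control set: Carbachol positive, DMSO negative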

The nature of experiment [7]: blockers of RIG-like receptor reporter activation – cell-based, Sendai virus stimulus, luciferase, 10K MLSCN set, TLR/RLR signaling modifier project, primary screen (AID 602276;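 active = inhibition at or above 50% at 10 µM; inactive = inhibition below 50%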;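 note: firefly luciferase from ISG56 promoter only with Renilla not read in this screen; 0% = Sendai virus plus DMSO and 100% = medium plus DMSO without virus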). Particulars: HEK293 RL24 IRF3 luciferase reporter, at 10 µM, stronger effect = higher value. A general note: A reporter such as luciferase makes a cellular process visible.
Experiment [8] is described as follows: TLR3 IRF3 reporter activation blockers – cell-based, poly I:C stimulus, luciferase, 10K MLSCN set, primary screen (AID 602277). The note with it: HEK293-TLR3 RL24 IRF3 luciferase reporter, at 10 µM, stronger effect = higher value.

Activity calls are given as the source filed them.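 Rule for the calls, unless noted: active = inhibition of the reporter signal at or above 50%; inactive = inhibition below 50%.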

Voltage-gated potassium channel subunit beta-2 (Rattus norvegicus), sequence (P62483 whole entry, looked up): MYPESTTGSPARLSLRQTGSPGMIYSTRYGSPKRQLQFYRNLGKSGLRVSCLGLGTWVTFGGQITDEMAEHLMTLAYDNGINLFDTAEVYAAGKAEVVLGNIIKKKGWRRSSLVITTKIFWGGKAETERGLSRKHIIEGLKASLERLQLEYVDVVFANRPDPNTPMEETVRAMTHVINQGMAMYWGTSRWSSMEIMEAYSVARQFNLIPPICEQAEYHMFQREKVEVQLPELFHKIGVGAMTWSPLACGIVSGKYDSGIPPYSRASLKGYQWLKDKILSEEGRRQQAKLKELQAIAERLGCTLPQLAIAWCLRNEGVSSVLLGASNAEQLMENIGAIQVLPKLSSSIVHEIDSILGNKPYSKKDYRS
Muscarinic acetylcholine receptor M4 (Homo sapiens), sequence (P08173 whole entry, looked up): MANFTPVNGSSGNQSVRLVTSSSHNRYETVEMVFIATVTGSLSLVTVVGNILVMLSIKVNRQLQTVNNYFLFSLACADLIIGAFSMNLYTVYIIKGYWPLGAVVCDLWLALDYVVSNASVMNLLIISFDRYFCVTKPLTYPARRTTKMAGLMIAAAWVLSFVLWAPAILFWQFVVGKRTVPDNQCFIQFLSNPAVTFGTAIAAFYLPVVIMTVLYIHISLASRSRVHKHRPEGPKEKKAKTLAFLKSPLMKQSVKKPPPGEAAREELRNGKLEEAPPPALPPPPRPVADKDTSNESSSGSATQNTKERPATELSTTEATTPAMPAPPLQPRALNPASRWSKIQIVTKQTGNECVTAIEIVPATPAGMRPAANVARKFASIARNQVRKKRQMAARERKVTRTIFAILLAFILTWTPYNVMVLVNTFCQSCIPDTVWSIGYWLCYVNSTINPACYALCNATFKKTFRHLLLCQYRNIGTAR

Broadly, the inhibition is the relative decrease from the control value, in per cent. As to `CC(=O)NC1(c2nnnn2CCOC(=O)Nc2ccc(Cl)cc2)CCCCC1`, the cell count in experiment [1] stood at 559. Further, the inhibition was -12.5% (inactive) in experiment [1], -23.9% (inactive) in experiment [3], 9.27% (inactive) in experiment [7] and 8.82% (inactive) in experiment [8]. The inhibition of aggregation in experiment [2] is 2.9% (inactive). Further, the figures for the nuclei count in experiment [2] and in experiment [3] were 84.6% and 91.3%, respectively. The fluorescence slope in experiment [4] is -0.513 (inactive); in experiment [6] it was 0.0035 (inactive). The NADPH fluorescence slope in experiment [5] is -0.000175 (inactive).

For `O=C1CCC(=O)N1OCCCOc1ccc(Br)cc1Cl`, the cell count in experiment [1] was 490. Moreover, the inhibition in experiment [1] is 1% (inactive); in experiment [3], -76% (inactive); in experiment [7], 16.1% (inactive); in experiment [8], 18% (inactive). In addition, in experiment [2], the inhibition of aggregation was 9% (inactive). Moreover, the nuclei count worked out at 74.1% in experiment [2] and 106% in experiment [3]. Moreover, the fluorescence slope in experiment [4] was -0.456 (inactive); in experiment [6] it was 0.00805 (inactive). The NADPH fluorescence slope in experiment [5] was 2e-05 (inactive).

For the compound `CS(=O)(=O)c1ccc2nc(NC(=O)CCC(=O)c3cccs3)sc2c1`, in experiment [1], the cell count is 517. Further, the inhibition was 2.6% (inactive) in experiment [1], -87.7% (inactive) in experiment [3], 14.5% (inactive) in experiment [7] and 4.68% (inactive) in experiment [8]. Further, the inhibition of aggregation in experiment [2] was -3.8% (inactive). Also, the nuclei count in experiment [2] stood at 105%; in experiment [3], 95.8%. For the same compound, the results for the fluorescence slope in experiment [4] and in experiment [6] were -0.594 (inactive) and 0.00448 (inactive), respectively. The NADPH fluorescence slope in experiment [5] is 1.3e-06 (inactive).

With `O=C(O)C1CC(=O)N(c2ccc(OCc3ccccc3Cl)cc2)C1` (centres undefined), the cell count in experiment [1] was found to be 339. For the same compound, the inhibition was -2.2% (inactive) in experiment [1], -95.2% (inactive) in experiment [3], 18.4% (inactive) in experiment [7] and 23.2% (inactive) in experiment [8]. Further, in experiment [2], the inhibition of aggregation was 12.7% (inactive). Also, the nuclei count in experiment [2] turned out to be 97.1%; in experiment [3] it was 94.8%. Also, the fluorescence slope in experiment [4] was -0.644 (inactive); in experiment [6], 0.0043 (inactive). For the same compound, the NADPH fluorescence slope in experiment [5] was 4e-05 (inactive).

With `CCOCCn1cnc2sc(C(=O)Nc3nc(C)c(C(=O)OCC)s3)c(C)c2c1=O`, in experiment [1], the cell count amounted to 785. The inhibition in experiment [1] was -3.7% (inactive); in experiment [3], -9.6% (inactive); in experiment [7], 11.8% (inactive); in experiment [8], -0.0117% (inactive). The inhibition of aggregation in experiment [2] was 2.9% (inactive). Also, the figures for the nuclei count in experiment [2] and in experiment [3] were 121% and 105%, respectively. Besides, the fluorescence slope in experiment [4] is -0.26 (inactive); in experiment [6] it was 0.0063 (inactive). Also, in experiment [5], the NADPH fluorescence slope was 4.1e-06 (inactive).

For `Cc1cccc2cc(CN(Cc3nnnn3Cc3ccco3)C3CCCC3)c3nnnn3c12`, the cell count in experiment [1] was found to be 719. Besides, the inhibition is -2.8% (inactive) in experiment [1], -14% (inactive) in experiment [3], 9.99% (inactive) in experiment [7] and 13% (inactive) in experiment [8]. Moreover, the inhibition of aggregation in experiment [2] is 4.4% (inactive). In addition, the nuclei count in experiment [2] is 113%; in experiment [3], 116%. The fluorescence slope was -0.451 (inactive) in experiment [4] and 0.00551 (inactive) in experiment [6]. For the same compound, the NADPH fluorescence slope in experiment [5] is 3.4e-05 (inactive).

Turning to `CN1CCN(S(=O)(=O)c2ccc(Sc3nnc(-c4cccs4)n3-c3ccccc3)nc2)CC1`, in experiment [1], the cell count was determined as 603. Besides, the inhibition in experiment [1] was -11% (inactive); in experiment [3], -140% (inactive); in experiment [7], 1.81% (inactive); in experiment [8], 4.54% (inactive). The inhibition of aggregation in experiment [2] was -9% (inactive). For the same compound, the nuclei count was 104% in experiment [2] and 142% in experiment [3]. Also, the fluorescence slope was -0.245 (inactive) in experiment [4] and 0.00549 (inactive) in experiment [6]. In addition, the NADPH fluorescence slope in experiment [5] is -2e-05 (inactive).

As for `O=C(CSc1nnc(-c2cccnc2)o1)OC1CCCCC1`, the cell count in experiment [1] is 695. Further, the inhibition in experiment [1] was -3.9% (inactive); in experiment [3], -54.6% (inactive); in experiment [7], 15.3% (inactive); in experiment [8], 16.2% (inactive). Also, the inhibition of aggregation in experiment [2] was 22.6% (inactive). Also, the nuclei count in experiment [2] was found to be 95.8%; in experiment [3], 126%. Further, the fluorescence slope in experiment [4] is -0.517 (inactive); in experiment [6] it was 0.0051 (inactive). Moreover, the NADPH fluorescence slope in experiment [5] is 3.9e-05 (inactive).

Turning to `CCC(=O)N1CCc2cc(Br)cc(S(=O)(=O)N3CCCCCC3)c21`, the cell count in experiment [1] stood at 434. Moreover, the inhibition in experiment [1] is -3.9% (inactive); in experiment [3] it was 13.2% (inactive); in experiment [7], 7.37% (inactive); in experiment [8], 12.3% (inactive). Further, the inhibition of aggregation in experiment [2] is 34.8% (inactive). Also, the nuclei count is 65.9% in experiment [2] and 99.9% in experiment [3]. The fluorescence slope is -0.54 (inactive) in experiment [4] and 0.00616 (inactive) in experiment [6]. For the same compound, the NADPH fluorescence slope in experiment [5] is -5.4e-06 (inactive).

For `COc1ccc(-c2noc(C3CCCN(C(=O)CCc4ccccc4)C3)n2)cc1` (centres undefined), the cell count in experiment [1] was 383. The inhibition was -3.5% (inactive) in experiment [1], -83.2% (inactive) in experiment [3], 12.3% (inactive) in experiment [7] and 1.57% (inactive) in experiment [8]. In addition, the inhibition of aggregation in experiment [2] is 18.4% (inactive). For the same compound, the nuclei count is 101% in experiment [2] and 57.8% in experiment [3]. The fluorescence slope in experiment [4] is -0.454 (inactive); in experiment [6] it was 0.00551 (inactive). Further, the NADPH fluorescence slope in experiment [5] was -5e-06 (inactive).

Regarding `CCOC(=O)N1CCN(C(=O)C2c3cc(OC)c(OC)cc3C(=O)N3CCc4ccccc4C23)CC1` (centres undefined), the cell count in experiment [1] stood at 312. The inhibition in experiment [1] is 0.5% (inactive); in experiment [3], 6.9% (inactive); in experiment [7], 14.7% (inactive); in experiment [8], 13.6% (inactive). For the same compound, the inhibition of aggregation in experiment [2] is 13.5% (inactive). In addition, the nuclei count in experiment [2] is 104%; in experiment [3] it was 102%. Moreover, the fluorescence slope was -0.397 (inactive) in experiment [4] and 0.00684 (inactive) in experiment [6]. In addition, in experiment [5], the NADPH fluorescence slope is 4.3e-05 (inactive).

Turning to `CC(=O)N1c2c(cc(Br)cc2S(=O)(=O)N2CCN(c3ccccn3)CC2)CC1C` (centres undefined), the cell count in experiment [1] worked out at 365. Further, the inhibition in experiment [1] was -15.4% (inactive); in experiment [3], -49.9% (inactive); in experiment [7], 15.6% (inactive); in experiment [8], 6.87% (inactive). Besides, the inhibition of aggregation in experiment [2] was 21.2% (inactive). Besides, the nuclei count came out at 93.1% in experiment [2] and 128% in experiment [3]. In addition, the values for the fluorescence slope in experiment [4] and in experiment [6] were -0.523 (inactive) and 0.00651 (inactive), respectively. For the same compound, the NADPH fluorescence slope in experiment [5] is -0.000101 (inactive).

With `CN(C)S(=O)(=O)c1ccc2c(c1)C(CC(=O)O)OC2=O` (centres undefined), in experiment [1], the cell count stood at 616. For the same compound, the inhibition in experiment [1] is 2.3% (inactive); in experiment [3], 27.5% (inactive); in experiment [7], 17.3% (inactive); in experiment [8] it was 26.3% (inactive). Moreover, the inhibition of aggregation in experiment [2] is 13.2% (inactive). For the same compound, the nuclei count was 109% in experiment [2] and 105% in experiment [3]. Moreover, the figures for the fluorescence slope in experiment [4] and in experiment [6] were -0.511 (inactive) and 0.00625 (inactive), respectively. In experiment [5], the NADPH fluorescence slope is 0.000172 (inactive).

With `Cc1nc(C)c(C(=O)OCC(=O)N2CCN(c3ccccc3)CC2)s1`, in experiment [1], the cell count is 700. Moreover, the inhibition in experiment [1] was -4.8% (inactive); in experiment [3] it was -18.7% (inactive); in experiment [7] it was 16.8% (inactive); in experiment [8], 5.6% (inactive). Moreover, the inhibition of aggregation in experiment [2] is -3.6% (inactive). Besides, the nuclei count in experiment [2] was determined as 99.4%; in experiment [3], 102%. The values for the fluorescence slope in experiment [4] and in experiment [6] were -0.567 (inactive) and 0.00679 (inactive), respectively. For the same compound, the NADPH fluorescence slope in experiment [5] was -2e-05 (inactive).
